These results are taken from ChEMBL document CHEMBL2380237, “Substituted imidazopyridazines are potent and selective inhibitors of Plasmodium falciparum calcium-dependent protein kinase 1 (PfCDPK1)” (Bioorg Med Chem Lett, 2013).

Activity calls are given as the source filed them. The rule behind the calls is not given here.

One data set has as its system Plasmodium berghei. Nature of the data set: Inhibition of Plasmodium berghei recombinant CDPK1 by fluorescence assay in presence of rhodamine-labeled ParM. In a few lines:
(§1)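 Recombinant CDPK1 (P. berghei or P. vivax) ATPase activity followed with an ADP-sensitive biosensor, rhodamine-labeled ParM; reaction progress tracked as rising fluorescence from ADP accumulation on a plate reader.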

The subject of a further data set is Plasmodium vivax. Nature of the data set: Inhibition of Plasmodium vivax recombinant CDPK1 by fluorescence assay in presence of rhodamine-labeled ParM. In a few lines: as §1
A short description of data set [1]: Intrinsic clearance in mouse. In kind it is ADME, organism-based. To be noted: in vivo.
The target in data set [2] is Tyrosine-protein kinase Yes (Homo sapiens) (UniProt P07947). Nature of the data set: Inhibition of human YES1 at 1 uM.
Sequence of Tyrosine-protein kinase Yes (Homo sapiens) (P07947 2-543 limits assumed): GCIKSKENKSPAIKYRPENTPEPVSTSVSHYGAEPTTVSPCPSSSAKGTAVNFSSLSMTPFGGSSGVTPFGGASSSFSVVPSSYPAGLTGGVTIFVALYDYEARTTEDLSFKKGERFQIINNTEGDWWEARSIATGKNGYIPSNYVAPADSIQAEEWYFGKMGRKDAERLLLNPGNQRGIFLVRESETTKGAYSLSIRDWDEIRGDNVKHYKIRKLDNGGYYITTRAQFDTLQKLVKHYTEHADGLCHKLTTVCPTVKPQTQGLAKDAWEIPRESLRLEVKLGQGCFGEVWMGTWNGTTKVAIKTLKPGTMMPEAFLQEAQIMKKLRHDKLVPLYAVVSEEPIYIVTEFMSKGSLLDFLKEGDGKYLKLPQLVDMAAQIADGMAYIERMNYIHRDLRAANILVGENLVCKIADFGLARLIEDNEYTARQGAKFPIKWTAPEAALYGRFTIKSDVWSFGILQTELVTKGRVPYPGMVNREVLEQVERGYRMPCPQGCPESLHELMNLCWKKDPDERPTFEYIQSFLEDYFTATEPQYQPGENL
The species named for another data set is Homo sapiens. The experiment in a line: Inhibition of human VEGFR at 1 uM.
In data set [3] the target is Tyrosine-protein kinase Lck (Homo sapiens) (UniProt P06239). The experiment in a line: Inhibition of human LCK at 1 uM.
Sequence of Tyrosine-protein kinase Lck (Homo sapiens) (P06239 2-509 limits assumed): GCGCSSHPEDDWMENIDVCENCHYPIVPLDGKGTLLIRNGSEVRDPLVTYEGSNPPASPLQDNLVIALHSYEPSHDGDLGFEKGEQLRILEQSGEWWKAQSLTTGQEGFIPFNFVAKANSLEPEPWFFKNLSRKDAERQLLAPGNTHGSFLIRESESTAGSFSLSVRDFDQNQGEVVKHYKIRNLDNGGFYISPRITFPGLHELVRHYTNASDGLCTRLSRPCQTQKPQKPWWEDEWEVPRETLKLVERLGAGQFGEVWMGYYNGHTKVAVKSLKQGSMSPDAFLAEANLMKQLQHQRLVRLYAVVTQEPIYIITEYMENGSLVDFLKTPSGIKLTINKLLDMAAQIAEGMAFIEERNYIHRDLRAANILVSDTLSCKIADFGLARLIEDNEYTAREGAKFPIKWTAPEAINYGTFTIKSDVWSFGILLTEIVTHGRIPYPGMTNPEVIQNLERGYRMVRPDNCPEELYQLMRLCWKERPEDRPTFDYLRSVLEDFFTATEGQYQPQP
Data set [4] deals with Mitogen-activated protein kinase kinase kinase 9 (Homo sapiens) (UniProt P80192). The experiment in a line: Inhibition of human MLK1 at 1 uM.
For data set [5], the target named is Proto-oncogene tyrosine-protein kinase Src (Homo sapiens) (UniProt P12931). The experiment in a line: Inhibition of human SRC at 1 uM.
Sequence of Proto-oncogene tyrosine-protein kinase Src (Homo sapiens) (P12931 2-536 limits assumed): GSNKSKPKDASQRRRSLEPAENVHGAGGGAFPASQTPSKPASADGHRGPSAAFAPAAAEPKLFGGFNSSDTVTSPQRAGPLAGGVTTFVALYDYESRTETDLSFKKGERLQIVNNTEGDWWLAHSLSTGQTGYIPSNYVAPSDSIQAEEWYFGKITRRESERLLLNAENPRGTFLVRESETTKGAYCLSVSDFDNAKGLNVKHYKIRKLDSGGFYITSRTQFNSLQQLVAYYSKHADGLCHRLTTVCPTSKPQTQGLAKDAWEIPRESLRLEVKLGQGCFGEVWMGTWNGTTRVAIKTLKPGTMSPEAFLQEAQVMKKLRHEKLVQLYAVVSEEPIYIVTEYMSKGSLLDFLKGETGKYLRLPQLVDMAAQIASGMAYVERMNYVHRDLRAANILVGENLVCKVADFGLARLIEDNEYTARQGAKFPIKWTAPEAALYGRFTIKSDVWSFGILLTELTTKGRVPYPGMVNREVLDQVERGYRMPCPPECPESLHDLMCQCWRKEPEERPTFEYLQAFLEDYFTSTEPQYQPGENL
The target of data set [6] is T1, NUAK family SNF1-like kinase 1 (Homo sapiens) (UniProt O60285).
T1 sequence (whole entry): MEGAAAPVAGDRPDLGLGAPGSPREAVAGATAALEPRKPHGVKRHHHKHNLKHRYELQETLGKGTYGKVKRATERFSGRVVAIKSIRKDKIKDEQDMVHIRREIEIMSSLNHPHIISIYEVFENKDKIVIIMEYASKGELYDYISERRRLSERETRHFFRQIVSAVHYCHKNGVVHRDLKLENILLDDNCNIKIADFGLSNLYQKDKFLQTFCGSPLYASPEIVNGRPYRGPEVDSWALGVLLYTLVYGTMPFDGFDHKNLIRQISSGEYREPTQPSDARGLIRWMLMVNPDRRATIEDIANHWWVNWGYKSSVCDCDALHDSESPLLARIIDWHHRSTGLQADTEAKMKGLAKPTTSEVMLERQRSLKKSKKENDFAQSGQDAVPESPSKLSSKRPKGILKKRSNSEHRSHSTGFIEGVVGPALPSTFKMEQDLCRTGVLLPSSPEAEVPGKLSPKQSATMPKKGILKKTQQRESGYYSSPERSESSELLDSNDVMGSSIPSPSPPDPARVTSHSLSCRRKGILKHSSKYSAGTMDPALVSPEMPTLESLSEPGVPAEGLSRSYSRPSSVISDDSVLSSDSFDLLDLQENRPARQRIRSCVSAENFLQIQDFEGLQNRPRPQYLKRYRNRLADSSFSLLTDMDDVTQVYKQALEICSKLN
The experiment in a line: Inhibition of human NUAK1 at 1 uM.

For data set [7], the target named is T2, Mitogen-activated protein kinase kinase kinase kinase 2 (Homo sapiens) (UniProt Q12851).
T2 sequence (whole entry): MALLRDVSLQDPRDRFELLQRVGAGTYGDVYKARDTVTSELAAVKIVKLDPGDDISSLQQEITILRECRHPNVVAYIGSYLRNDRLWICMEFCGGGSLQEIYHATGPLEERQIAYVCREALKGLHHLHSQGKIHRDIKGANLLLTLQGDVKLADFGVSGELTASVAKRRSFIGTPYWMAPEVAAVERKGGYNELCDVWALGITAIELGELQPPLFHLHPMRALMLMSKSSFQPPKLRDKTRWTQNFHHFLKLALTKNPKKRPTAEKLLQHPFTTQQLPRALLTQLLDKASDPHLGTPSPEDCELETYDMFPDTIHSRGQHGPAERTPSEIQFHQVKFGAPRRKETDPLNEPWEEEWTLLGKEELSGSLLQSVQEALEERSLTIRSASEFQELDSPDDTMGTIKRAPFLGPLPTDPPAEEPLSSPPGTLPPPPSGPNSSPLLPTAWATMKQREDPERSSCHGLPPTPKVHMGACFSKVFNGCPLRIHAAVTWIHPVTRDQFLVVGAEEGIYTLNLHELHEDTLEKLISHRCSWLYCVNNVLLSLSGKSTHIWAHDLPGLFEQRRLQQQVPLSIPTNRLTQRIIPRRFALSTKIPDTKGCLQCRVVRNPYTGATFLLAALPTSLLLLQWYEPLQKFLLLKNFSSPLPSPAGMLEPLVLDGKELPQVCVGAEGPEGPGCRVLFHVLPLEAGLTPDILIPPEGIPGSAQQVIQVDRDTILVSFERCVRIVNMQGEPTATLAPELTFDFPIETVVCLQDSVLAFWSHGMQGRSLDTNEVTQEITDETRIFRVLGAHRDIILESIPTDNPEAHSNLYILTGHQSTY
Nature of the data set: Inhibition of human GCK at 1 uM.

In data set [8] the target is Aurora kinase B (Homo sapiens) (UniProt Q96GD4). The experiment in a line: Inhibition of human Aurora B at 1 uM.
Sequence of Aurora kinase B (Homo sapiens) (Q96GD4 whole entry): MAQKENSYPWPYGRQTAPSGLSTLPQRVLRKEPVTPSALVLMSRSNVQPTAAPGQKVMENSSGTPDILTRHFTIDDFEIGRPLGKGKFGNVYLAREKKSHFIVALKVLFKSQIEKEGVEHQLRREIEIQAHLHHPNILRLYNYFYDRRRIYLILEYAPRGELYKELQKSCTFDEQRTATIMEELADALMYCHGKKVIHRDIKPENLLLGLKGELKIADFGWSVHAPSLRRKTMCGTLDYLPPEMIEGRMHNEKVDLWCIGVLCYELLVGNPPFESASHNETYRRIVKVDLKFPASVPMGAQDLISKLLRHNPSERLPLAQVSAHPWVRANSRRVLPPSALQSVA
For data set [9], the target named is T3, Serine/threonine-protein kinase D1 (Homo sapiens) (UniProt Q15139).
T3 sequence (whole entry): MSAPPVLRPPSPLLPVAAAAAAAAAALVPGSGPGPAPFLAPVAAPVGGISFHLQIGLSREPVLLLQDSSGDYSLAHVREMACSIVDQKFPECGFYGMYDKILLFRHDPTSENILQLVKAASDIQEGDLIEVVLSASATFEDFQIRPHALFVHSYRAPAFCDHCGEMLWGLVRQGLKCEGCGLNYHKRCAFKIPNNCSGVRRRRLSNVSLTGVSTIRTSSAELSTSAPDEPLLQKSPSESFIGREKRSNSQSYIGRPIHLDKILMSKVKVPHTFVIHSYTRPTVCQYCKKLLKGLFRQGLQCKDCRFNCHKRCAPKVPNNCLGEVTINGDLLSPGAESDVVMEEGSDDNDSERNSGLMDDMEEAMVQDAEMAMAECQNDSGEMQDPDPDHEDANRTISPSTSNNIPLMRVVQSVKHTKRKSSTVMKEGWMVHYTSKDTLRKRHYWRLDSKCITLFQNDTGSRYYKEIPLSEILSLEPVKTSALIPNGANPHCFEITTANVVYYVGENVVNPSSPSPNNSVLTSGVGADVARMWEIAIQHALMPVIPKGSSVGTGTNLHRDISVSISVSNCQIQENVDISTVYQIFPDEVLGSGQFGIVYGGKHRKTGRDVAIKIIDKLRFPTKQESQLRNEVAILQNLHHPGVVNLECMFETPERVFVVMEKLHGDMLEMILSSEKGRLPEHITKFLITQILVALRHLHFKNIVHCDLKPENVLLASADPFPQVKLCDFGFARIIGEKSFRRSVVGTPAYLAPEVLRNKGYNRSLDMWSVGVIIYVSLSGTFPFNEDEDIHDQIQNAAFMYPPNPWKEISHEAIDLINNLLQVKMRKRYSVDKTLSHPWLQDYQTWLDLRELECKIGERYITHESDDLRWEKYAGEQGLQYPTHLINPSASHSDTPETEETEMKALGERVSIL
The experiment in a line: Inhibition of human PKD1 at 1 uM.

Data set [10] concerns the target Serine/threonine-protein kinase Chk2 (Homo sapiens) (UniProt O96017). The experiment in a line: Inhibition of human CHK2 at 1 uM.
Data set [11] deals with Dual specificity mitogen-activated protein kinase kinase 1 (Homo sapiens) (UniProt Q02750). Nature of the data set: Inhibition of human MKK1 at 1 uM.
For data set [12], the target named is Ribosomal protein S6 kinase alpha-1 (Homo sapiens) (UniProt Q15418). Nature of the data set: Inhibition of human RSK1 at 1 uM.
Sequence of Ribosomal protein S6 kinase alpha-1 (Homo sapiens) (Q15418 whole entry): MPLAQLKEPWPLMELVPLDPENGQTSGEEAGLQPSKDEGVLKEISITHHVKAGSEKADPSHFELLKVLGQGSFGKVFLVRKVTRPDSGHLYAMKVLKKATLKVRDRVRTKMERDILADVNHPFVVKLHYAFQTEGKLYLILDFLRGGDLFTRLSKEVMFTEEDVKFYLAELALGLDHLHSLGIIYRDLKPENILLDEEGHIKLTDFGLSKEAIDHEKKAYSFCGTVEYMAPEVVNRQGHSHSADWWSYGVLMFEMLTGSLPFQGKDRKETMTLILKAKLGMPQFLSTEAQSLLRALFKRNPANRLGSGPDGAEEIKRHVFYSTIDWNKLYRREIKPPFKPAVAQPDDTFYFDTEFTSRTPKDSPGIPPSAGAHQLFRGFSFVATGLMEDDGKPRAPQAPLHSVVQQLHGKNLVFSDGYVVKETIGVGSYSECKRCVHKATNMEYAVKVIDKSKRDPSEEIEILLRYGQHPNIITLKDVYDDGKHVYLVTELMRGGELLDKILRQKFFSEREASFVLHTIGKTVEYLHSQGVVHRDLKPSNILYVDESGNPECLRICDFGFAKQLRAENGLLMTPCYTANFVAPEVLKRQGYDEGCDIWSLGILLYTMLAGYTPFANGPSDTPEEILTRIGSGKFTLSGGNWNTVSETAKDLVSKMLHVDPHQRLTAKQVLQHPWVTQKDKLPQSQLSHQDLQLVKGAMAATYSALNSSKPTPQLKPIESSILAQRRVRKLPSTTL
Data set [13] can be described thus: Metabolic stability in mouse liver microsomes after 30 mins. In kind it is ADME, Microsome. The conditions noted are these: read-out: Stability. For orientation: Liver microsomes are vesicles of endoplasmic reticulum, rich in cytochrome P450 enzymes.
Data set [14] concerns the target Phosphorylase kinase (Homo sapiens) (UniProt P15735+P46020+P46019+Q93100+Q16816). Nature of the data set: Inhibition of human PHK at 1 uM. Format: protein-complex assay.
Data set [15] concerns the target Receptor tyrosine-protein kinase erbB-4 (Homo sapiens) (UniProt Q15303). Nature of the data set: Inhibition of human HER4 at 1 uM.
In data set [16] the target is Calcium/calmodulin-dependent protein kinase type 1 (Homo sapiens) (UniProt Q14012). Nature of the data set: Inhibition of human CAMK1 at 1 uM.
Sequence of Calcium/calmodulin-dependent protein kinase type 1 (Homo sapiens) (Q14012 whole entry, looked up): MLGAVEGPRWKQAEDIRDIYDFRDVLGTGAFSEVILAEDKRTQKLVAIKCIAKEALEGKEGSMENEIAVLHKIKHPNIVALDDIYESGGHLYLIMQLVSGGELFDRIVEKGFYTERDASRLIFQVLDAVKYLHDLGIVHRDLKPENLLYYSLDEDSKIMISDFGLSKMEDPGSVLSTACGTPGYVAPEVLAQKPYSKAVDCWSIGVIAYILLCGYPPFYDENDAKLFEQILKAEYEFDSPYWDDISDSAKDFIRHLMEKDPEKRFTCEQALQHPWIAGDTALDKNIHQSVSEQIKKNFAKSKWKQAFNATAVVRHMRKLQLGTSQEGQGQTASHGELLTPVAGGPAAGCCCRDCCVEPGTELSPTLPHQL
Data set [17] is described as follows: Metabolic stability in human liver microsomes after 30 mins. In kind it is ADME, Microsome. The conditions noted are these: read-out: Stability.

Sequence of Serine/threonine-protein kinase Chk2 (Homo sapiens) (O96017 whole entry): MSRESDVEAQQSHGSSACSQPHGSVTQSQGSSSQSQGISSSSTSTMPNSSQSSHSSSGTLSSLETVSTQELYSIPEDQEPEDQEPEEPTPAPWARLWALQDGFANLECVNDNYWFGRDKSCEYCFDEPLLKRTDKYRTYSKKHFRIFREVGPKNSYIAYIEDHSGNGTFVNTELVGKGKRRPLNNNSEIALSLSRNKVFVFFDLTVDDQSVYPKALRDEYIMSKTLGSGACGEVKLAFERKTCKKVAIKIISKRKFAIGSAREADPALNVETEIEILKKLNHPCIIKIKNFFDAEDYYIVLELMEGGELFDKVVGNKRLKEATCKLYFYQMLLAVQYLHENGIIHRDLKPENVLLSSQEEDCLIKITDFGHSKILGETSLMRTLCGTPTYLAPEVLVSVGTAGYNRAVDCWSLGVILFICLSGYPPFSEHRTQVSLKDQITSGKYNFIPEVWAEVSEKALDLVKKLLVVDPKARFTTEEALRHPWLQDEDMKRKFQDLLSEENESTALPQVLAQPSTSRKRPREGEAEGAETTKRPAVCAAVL
Sequence of Receptor tyrosine-protein kinase erbB-4 (Homo sapiens) (Q15303 whole entry): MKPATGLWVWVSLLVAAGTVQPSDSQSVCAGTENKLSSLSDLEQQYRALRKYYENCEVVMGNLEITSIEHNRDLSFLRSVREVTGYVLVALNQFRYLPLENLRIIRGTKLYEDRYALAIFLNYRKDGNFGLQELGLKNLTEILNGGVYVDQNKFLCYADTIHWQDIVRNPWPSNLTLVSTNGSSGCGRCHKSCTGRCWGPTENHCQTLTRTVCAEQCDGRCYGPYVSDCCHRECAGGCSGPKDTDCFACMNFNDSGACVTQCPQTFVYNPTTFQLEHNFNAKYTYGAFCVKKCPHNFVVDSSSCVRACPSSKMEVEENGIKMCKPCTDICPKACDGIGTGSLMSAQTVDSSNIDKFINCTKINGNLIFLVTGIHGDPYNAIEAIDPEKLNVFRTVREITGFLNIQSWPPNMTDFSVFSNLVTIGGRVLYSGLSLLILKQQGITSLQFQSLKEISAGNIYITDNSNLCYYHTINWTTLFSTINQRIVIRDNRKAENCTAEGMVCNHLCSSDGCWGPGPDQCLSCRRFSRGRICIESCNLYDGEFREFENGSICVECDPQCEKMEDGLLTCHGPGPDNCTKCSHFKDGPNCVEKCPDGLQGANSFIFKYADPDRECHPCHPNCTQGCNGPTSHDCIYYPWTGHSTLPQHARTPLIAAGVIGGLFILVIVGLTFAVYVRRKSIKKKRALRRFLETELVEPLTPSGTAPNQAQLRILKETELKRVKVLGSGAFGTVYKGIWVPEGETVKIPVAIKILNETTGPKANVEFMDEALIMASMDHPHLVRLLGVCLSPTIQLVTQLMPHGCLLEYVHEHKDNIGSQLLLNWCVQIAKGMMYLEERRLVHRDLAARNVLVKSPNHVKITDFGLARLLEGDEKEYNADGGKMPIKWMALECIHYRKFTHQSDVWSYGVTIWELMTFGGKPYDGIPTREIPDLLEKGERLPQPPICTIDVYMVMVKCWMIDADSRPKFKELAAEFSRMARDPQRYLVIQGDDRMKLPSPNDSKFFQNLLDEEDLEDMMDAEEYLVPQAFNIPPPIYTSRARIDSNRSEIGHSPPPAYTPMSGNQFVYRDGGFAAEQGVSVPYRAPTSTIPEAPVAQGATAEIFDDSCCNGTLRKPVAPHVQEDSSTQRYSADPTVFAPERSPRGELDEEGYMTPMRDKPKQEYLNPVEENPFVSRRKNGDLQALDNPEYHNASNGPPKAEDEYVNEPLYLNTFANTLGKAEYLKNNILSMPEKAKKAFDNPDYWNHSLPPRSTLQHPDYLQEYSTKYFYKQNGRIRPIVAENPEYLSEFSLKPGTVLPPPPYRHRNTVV

In the case of `CC(=O)Nc1cccc(-c2cnc3ccc(N[C@H]4CC[C@H](N)CC4)nn23)c1`, in the data set on Plasmodium berghei, the inhibition entry was “Active”.
Still for that read-out and setting: in the case of `CCCCNc1ccc(-c2cnc3ccc(NC4CCN(C)CC4)nn23)cn1` it was “Active”; in that of `CC(C)CCNC(=O)c1ccc(-c2cnc3ccc(NC4CCN(C)CC4)nn23)cc1`, “Active”; in that of `COC(=O)Nc1cccc(-c2cnc3ccc(NC4CCN(C)CC4)nn23)c1`, “Active”.
In the case of `CC(C)CCNc1cc(-c2cnc3ccc(NC4CCN(C)CC4)nn23)ccn1`, the inhibition entry in the data set on Plasmodium berghei was “Active”.
In the case of `CC(C)CCOc1ccc(-c2cnc3ccc(N[C@H]4CC[C@H](N)CC4)nn23)cn1`, the inhibition result in the data set with Plasmodium berghei is “Active”.
As to `CC(C)CCNc1ccc(-c2cnc3ccc(NC4CCN(C)CC4)nn23)cn1`, the inhibition result (in the data set on Plasmodium vivax; in the data set with Plasmodium berghei; in [2]; in the data set filed under Homo sapiens; in data set [3]; in data set [4]) was “Active” throughout. Also, the inhibition entry in data set [5], in data set [6], in data set [7], in data set [8], in data set [9] and in data set [10] was “Active” throughout. Besides, the inhibition result in data set [11] and in [12] was “Active” each time. In [1], the CLint scaled (as a rule, the capacity of the preparation to metabolise the compound, expressed as a volume cleared per time) was 49.7 mL/min/kg. For the same molecule, the remaining at 0.5 h in data set [13] was determined as 63%.
Consider `CN1CCC(Nc2ccc3ncc(-c4ccc(NCC5CC5)nc4)n3n2)CC1`, for which, in the data set on Plasmodium berghei, the inhibition entry was “Active”.
As to `CC(C)CCNc1ccc(-c2cnc3ccc(N4CCN(C)CC4)nn23)cn1`, the inhibition result with Plasmodium berghei is “Active”.
Take `CC(C)CCNC(=O)c1ccc(-c2cnc3ccc(N[C@H]4CC[C@H](N)CC4)nn23)cc1`: the inhibition result with Plasmodium berghei was “Active”.
As for `NC(=O)c1ccc(-c2cnc3ccc(NCCc4cccnc4)nn23)cc1`, the inhibition result with Plasmodium berghei is “Active”.
As for `CC(=O)Nc1cccc(-c2cnc3ccc(NCCc4ccccn4)nn23)c1`, the inhibition result in the data set with Plasmodium berghei is “Active”.
The same measure, in the same setting: under `CN1CCC(Nc2ccc3ncc(-c4cccc(NC(=O)C5CC5)c4)n3n2)CC1` stands “Active”; under `CC(C)CCNc1ccc(-c2cnc3ccc(NC4CN(C)C4)nn23)cn1`, “Active”.
The same measure, in the same setting: under `N#Cc1ccc(-c2cnc3ccc(NCCc4cccnc4)nn23)cc1` stands “Active”.
Turning to `CC(C)CCNc1ccc(-c2cnc3ccc(N4CCC(N)CC4)nn23)cn1`, the inhibition entry (with Plasmodium vivax; with Plasmodium berghei; in [14]; in data set [15]; in data set [16]; in data set [6]) was “Active” throughout. For the same molecule, in data set [12], the inhibition entry was “Active”. Moreover, the remaining at 0.5 h in data set [13] and in data set [17] was 90% throughout.
Consider `CC(C)CCNc1nccc(-c2cnc3ccc(NC4CCN(C)CC4)nn23)n1`, for which the inhibition result in the data set with Plasmodium berghei is “Active”.
With `CC(C)CCNc1ncc(-c2cnc3ccc(N[C@H]4CC[C@H](N)CC4)nn23)cn1`, in the data set with Plasmodium berghei, the inhibition result is “Active”.
For `NC(=O)c1ccc(-c2cnc3ccc(NCCc4ccccn4)nn23)cc1`, in the data set on Plasmodium berghei, the inhibition result is “Active”.
For the molecule `CC(C)CCNc1ccc(-c2cnc3ccc(N4CCC(N(C)C)CC4)nn23)cn1`, in the data set with Plasmodium berghei, the inhibition entry is “Active”. Further, the remaining at 0.5 h turned out to be 84% in [13] and 80% in data set [17].
As to `Fc1cccc(-c2cnc3ccc(NCCc4cccnc4)nn23)c1`, the inhibition entry in the data set on Plasmodium berghei was “Active”.
Still for that read-out and setting: in the case of `CC(C)CCNc1ncc(-c2cnc3ccc(NC4CCN(C)CC4)nn23)cn1` it was “Active”; in that of `COCCNc1ccc(-c2cnc3ccc(NC4CCN(C)CC4)nn23)cn1`, “Active”.
Consider `CC(C)CCNc1ccc(-c2cnc3ccc(NC4CCN(C)C4)nn23)cn1` (centres undefined), for which the inhibition result (in the data set with Plasmodium vivax; in the data set with Plasmodium berghei; in data set [12]) was “Active” in each case. The remaining at 0.5 h in data set [13] was determined as 74%; in data set [17], 63%.
For the molecule `CC(C)CCNc1ccc(-c2cnc3ccc(NC4CCNCC4)nn23)cn1`, in the data set with Plasmodium berghei, the inhibition result was “Active”.
